These results are taken from ChEMBL document CHEMBL4376814, “Novel cyclin-dependent kinase 9 (CDK9) inhibitor with suppression of cancer stemness activity against non-small-cell lung cancer” (Eur J Med Chem, 2019).

Calls of active or inactive are those of the source. No cut-off for these calls is given here.

In test [1] the target is Proto-oncogene tyrosine-protein kinase Src (Homo sapiens) (UniProt P12931). The experiment in a line: Inhibition of recombinant full-length human cSRC at 1 uM using KVEKIGEGTYGVVYK as substrate measured after 40 mins in presence of [gamma33P]ATP by scintillation counting method relative to control.
In test [2] the target is cGMP-dependent protein kinase 1 (Homo sapiens) (UniProt Q13976). The experiment in a line: Inhibition of recombinant full-length human PKG1alpha at 1 uM using RRRLSFAEPG as substrate measured after 40 mins in presence of [gamma33P]ATP by scintillation counting method relative to control.
For test [3], the target named is Dual specificity protein kinase CLK4 (Homo sapiens) (UniProt Q9HAZ1). The experiment in a line: Inhibition of recombinant human CLK4 (128 to end residues) at 1 uM using YRRAAVPPSPSLSRHSSPHQS(p) EDEEE as substrate measured after 40 mins in presence of [gamma33P]ATP by scintillation counting method relative to control. A digest of the protocol:
(§1)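 Single-point inhibition at 1 µM was measured in the Eurofins KinaseProfiler panel. Values are the mean of two independent experiments.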

Test [4] has as its target PI3-kinase p110-alpha/p85-alpha (Homo sapiens) (UniProt P27986+P42336). The experiment in a line: Inhibition of recombinant full-length human PI3K p110alpha/p85alpha at 1 uM using phosphatidylinositol-4, 5-bisphosphate as substrate measured after 40 mins by fluorescence assay relative to control. Type of test: protein-complex assay.
Test [5] addresses Cyclin-dependent kinase 9 (Homo sapiens) (UniProt P50750). The following applies: 0.25 uM.
The target of test [6] is Activin receptor type-2A (Homo sapiens) (UniProt P27037). The experiment in a line: Inhibition of recombinant human ACTR2 (162 to end residues) at 1 uM using casein as substrate measured after 120 mins in presence of [gamma33P]ATP by scintillation counting method relative to control.
Test [7] relates to A549. The experiment in a line: Inhibition of tumorsphere formation in human A549 cells assessed as reduction in side population ratio by PI/Hoechst 33342 staining based flow cytometry. The test is classed as functional, cell-based. In general terms: A flow cytometer gives signals particle by particle.
Test [8] has as its target Casein kinase I isoform gamma-1 (Homo sapiens) (UniProt Q9HCP0). The experiment in a line: Inhibition of recombinant human CK1gamma1 (25 to 355 residues) at 1 uM using KRRRALS(p)VASLPGL as substrate measured after 40 mins in presence of [gamma33P]ATP by scintillation counting method relative to control. In a few lines: as §1
Test [9] has as its target Dual specificity tyrosine-phosphorylation-regulated kinase 2 (Homo sapiens) (UniProt Q92630). The experiment in a line: Inhibition of recombinant full-length human DYRK2 at 1 uM using casein as substrate measured after 40 mins in presence of [gamma33P]ATP by scintillation counting method relative to control.
For test [10], the system named is Hepatocyte growth factor receptor (Homo sapiens), P08581 [M1250T]. The experiment in a line: Inhibition of recombinant human MET A1209G/V1290L/M1268T mutant (974 to end residues) at 1 uM using KKKGQEEEYVFIE as substrate measured after 40 mins in presence of [gamma33P]ATP by scintillation counting method relative to control.
For test [11], the system named is A549. The experiment in a line: Antiproliferative activity against human A549 cells assessed as inhibition of cell viability at 10 uM after 72 hrs by CCK-8 assay relative to control. The test is classed as functional. The following applies: A549, 72 h. A digest of the protocol: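 Single-concentration viability screen using CCK-8. Cells were seeded at 3000/well and treated for 72 h. A450 read after 1-4 h with reagent. Percent inhibition calculated against untreated control and blank wells as (Ac−As)/(Ac−Ab)×100%.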
(Tetrazolium assays rely on reduction of a dye to a coloured formazan, in cell work by metabolically active cells.)

Test [12] deals with NCI-H1299. The experiment in a line: Induction of apoptosis in human H1299 cells assessed as necrotic cells at 0.5 uM after 48 hrs by AnnexinV-FITC/PI staining-based flow cytometric analysis (reference value: 0.9%). Type of test: functional.
The subject of test [13] is Serine/threonine-protein kinase Sgk1 (Homo sapiens), O00141 [S422D]. The experiment in a line: Inhibition of recombinant human SGK S422D mutant (60 to end residues) at 1 uM using GRPRTSSFAEGKK as substrate measured after 40 mins in presence of [gamma33P]ATP by scintillation counting method relative to control.
The next test has as its system HepG2. The experiment in a line: Antiproliferative activity against human HepG2 cells assessed as inhibition of cell viability after 72 hrs by CCK-8 assay. Type of test: functional, cell-based. The following applies: HepG2, 72 h. In a few lines: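 Cells kept at 37 °C, 5% CO2 in DMEM or RPMI-1640 with 10% FBS and 1% penicillin/streptomycin, then seeded at 3000 cells/well (adherent) or 10,000 cells/well (suspension). Exposed to a range of concentrations for 72 h. CCK-8 added for 1-4 h before reading A450. […] Three independent experiments.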

Test [14] concerns the target Activin receptor type-1 (Homo sapiens) (UniProt Q04771). The experiment in a line: Inhibition of recombinant human ALK2 (147 to end residues) at 1 uM using casein as substrate measured after 40 mins in presence of [gamma33P]ATP by scintillation counting method relative to control. A digest of the protocol: as §1
Test [15] addresses Tyrosine-protein kinase Lck (Homo sapiens) (UniProt P06239). The experiment in a line: Inhibition of recombinant full-length human LCK activated at 1 uM using KVEKIGEGTYGVVYK as substrate measured after 40 mins in presence of [gamma33P]ATP by scintillation counting method relative to control.
The target in test [16] is Calcium/calmodulin-dependent protein kinase type 1 (Homo sapiens) (UniProt Q14012). The experiment in a line: Inhibition of recombinant human CaMK1 (2 to end residues) at 1 uM using calmodulin as substrate measured after 40 mins in presence of [gamma33P]ATP by scintillation counting method relative to control.
For test [17], the system named is NCI-H1299. The experiment in a line: Downregulation of SOX2 in human H1299 cells at 0.25 to 1 uM by Western blot analysis. The test is classed as functional, cell-based.
Test [18] addresses LIM domain kinase 2 (Homo sapiens) (UniProt P53671). The experiment in a line: Inhibition of recombinant human LIMK2 at 1 uM by radiometric method relative to control.
A further test is filed under the species Homo sapiens. The experiment in a line: Inhibition of recombinant human MAPKAPK2 A399G mutant (46 to end residues) at 1 uM using KKLNRTLSVA as substrate measured after 40 mins in presence of [gamma33P]ATP by scintillation counting method relative to control. In a few lines:
as §1

The subject of test [19] is TGF-beta receptor type-1 (Homo sapiens), P36897 [T204D]. The experiment in a line: Inhibition of human TGFBR1 T204D mutant (200 to end residues) at 1 uM using casein as substrate measured after 40 mins in presence of [gamma33P]ATP by scintillation counting method relative to control. In a few lines: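 Percent inhibition of kinase activity at a single compound concentration, measured by the outsourced Eurofins KinaseProfiler panel. Values are the mean of two independent experiments.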

Test [20] has as its target Serine/threonine-protein kinase N2 (Homo sapiens) (UniProt Q16513). The experiment in a line: Inhibition of human PRK2 (501 to end residues) at 1 uM using AKRRRLSSLRA as substrate measured after 40 mins in presence of [gamma33P]ATP by scintillation counting method relative to control. A digest of the protocol:
as §1

Test [21] deals with CDK18/Cyclin Y (Homo sapiens), Q07002+Q8ND76 [T166M]. The experiment in a line: Inhibition of recombinant full length human cyclinY/CDK18 T166M mutant at 1 uM using YRRAAVPPSPSLS as substrate measured after 40 mins in presence of [gamma33P]ATP by scintillation counting method relative to control. The test is classed as protein-complex assay. A digest of the protocol:
as §1

Hepatocyte growth factor receptor (Homo sapiens), P08581 [M1250T], sequence (P08581 whole entry M1250T): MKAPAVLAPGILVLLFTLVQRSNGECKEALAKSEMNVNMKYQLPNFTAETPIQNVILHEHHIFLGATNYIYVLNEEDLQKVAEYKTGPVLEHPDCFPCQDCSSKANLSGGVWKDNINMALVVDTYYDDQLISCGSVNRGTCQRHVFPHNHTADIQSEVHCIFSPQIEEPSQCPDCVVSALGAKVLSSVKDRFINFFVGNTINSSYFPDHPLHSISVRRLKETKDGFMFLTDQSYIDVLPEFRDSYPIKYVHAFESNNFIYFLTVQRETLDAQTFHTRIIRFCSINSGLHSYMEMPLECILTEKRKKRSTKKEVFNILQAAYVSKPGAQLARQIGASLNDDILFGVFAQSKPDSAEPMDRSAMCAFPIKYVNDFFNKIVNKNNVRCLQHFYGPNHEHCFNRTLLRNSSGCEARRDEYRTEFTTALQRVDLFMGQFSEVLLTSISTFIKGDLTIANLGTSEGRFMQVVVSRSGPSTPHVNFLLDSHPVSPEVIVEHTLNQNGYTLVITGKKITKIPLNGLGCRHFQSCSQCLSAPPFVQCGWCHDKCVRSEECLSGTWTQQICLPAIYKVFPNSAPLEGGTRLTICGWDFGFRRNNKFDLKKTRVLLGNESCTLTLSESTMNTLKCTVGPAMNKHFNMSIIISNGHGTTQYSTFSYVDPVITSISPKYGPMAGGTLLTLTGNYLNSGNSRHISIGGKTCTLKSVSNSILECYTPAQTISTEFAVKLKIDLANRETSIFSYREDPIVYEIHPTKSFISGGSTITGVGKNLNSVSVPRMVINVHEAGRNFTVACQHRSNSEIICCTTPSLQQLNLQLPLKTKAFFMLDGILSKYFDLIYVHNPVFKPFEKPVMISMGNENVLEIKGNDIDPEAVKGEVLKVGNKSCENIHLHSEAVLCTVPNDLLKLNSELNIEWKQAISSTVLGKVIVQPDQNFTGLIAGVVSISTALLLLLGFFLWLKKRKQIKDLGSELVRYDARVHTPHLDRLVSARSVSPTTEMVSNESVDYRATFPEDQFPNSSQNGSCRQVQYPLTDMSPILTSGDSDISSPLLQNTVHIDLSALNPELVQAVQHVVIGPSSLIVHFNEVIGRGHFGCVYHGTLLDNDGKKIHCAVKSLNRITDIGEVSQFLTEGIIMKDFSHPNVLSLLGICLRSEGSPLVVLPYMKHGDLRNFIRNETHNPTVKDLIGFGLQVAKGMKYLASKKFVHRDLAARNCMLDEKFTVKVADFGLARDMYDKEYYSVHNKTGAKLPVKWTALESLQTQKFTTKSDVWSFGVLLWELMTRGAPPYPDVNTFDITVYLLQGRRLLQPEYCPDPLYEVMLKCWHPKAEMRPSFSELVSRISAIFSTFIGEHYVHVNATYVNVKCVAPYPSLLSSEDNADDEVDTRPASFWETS
Serine/threonine-protein kinase N2 (Homo sapiens), sequence (Q16513 whole entry, looked up): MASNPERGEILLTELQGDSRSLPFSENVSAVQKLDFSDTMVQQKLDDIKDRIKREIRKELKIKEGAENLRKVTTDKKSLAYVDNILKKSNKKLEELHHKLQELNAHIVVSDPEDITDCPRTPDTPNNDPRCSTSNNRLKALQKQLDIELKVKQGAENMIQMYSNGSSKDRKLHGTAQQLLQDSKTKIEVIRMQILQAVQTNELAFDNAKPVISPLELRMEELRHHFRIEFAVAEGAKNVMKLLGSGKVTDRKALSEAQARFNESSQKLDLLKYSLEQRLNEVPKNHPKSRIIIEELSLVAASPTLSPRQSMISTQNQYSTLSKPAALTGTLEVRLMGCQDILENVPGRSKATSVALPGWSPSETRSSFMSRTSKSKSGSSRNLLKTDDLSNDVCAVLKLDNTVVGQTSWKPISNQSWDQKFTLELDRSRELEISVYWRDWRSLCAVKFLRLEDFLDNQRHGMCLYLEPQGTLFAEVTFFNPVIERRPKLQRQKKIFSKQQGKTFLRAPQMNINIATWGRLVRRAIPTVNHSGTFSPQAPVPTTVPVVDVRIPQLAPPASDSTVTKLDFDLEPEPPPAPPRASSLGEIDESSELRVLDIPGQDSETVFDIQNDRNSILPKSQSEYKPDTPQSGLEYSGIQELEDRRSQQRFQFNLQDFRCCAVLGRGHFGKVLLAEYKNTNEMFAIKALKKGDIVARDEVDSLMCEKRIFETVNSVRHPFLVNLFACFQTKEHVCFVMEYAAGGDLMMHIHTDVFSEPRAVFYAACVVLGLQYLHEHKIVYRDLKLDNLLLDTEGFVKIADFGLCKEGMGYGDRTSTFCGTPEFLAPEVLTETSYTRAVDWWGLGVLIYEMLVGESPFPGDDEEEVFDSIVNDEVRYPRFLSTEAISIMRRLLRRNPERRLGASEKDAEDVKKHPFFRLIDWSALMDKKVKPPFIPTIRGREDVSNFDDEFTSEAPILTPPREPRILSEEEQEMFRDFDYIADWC
LIM domain kinase 2 (Homo sapiens), sequence (P53671 whole entry, looked up, the tested form may be a part): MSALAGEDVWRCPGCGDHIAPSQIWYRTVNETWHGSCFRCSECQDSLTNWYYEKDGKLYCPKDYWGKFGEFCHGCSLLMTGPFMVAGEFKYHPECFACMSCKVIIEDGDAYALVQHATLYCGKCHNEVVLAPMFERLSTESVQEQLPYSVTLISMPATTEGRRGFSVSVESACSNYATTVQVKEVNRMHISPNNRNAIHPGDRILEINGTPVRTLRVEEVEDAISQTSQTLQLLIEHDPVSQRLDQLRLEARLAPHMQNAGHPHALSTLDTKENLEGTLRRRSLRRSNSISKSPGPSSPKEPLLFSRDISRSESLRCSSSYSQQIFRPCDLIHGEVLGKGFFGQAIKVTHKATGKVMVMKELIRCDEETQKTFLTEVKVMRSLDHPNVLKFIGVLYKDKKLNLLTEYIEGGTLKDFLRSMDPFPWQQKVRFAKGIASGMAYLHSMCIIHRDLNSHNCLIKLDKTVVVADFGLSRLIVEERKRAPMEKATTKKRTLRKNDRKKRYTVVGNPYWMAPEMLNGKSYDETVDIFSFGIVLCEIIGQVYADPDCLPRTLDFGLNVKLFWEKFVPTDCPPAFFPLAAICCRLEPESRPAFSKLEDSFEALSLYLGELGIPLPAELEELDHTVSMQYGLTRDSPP
Activin receptor type-1 (Homo sapiens), sequence (Q04771 whole entry): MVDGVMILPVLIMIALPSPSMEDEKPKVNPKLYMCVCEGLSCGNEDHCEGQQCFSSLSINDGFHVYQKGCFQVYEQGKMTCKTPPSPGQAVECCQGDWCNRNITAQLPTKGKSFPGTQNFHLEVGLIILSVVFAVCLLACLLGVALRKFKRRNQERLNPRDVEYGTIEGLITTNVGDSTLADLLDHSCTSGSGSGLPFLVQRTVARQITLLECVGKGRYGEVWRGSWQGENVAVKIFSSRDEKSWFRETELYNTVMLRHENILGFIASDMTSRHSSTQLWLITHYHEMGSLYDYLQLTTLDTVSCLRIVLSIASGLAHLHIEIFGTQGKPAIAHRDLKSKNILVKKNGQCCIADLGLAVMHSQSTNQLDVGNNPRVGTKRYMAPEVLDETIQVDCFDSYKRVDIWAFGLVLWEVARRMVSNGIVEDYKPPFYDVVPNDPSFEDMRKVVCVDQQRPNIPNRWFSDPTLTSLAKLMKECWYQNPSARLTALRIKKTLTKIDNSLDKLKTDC
Casein kinase I isoform gamma-1 (Homo sapiens), sequence (Q9HCP0 whole entry, looked up, the tested form may be a part, canonical isoform): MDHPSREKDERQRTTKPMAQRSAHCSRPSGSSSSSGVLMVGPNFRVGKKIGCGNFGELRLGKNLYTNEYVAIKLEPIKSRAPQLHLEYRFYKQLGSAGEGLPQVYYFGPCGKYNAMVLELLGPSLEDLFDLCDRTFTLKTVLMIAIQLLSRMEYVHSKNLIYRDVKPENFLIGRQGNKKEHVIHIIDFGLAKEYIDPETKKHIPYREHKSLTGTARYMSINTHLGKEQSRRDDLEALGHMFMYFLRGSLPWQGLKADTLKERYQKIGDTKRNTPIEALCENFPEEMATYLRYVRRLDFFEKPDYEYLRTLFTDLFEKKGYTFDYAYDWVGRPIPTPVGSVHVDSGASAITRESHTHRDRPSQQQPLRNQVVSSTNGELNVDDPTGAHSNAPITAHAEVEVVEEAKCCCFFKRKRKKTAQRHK
Dual specificity tyrosine-phosphorylation-regulated kinase 2 (Homo sapiens), sequence (Q92630 whole entry): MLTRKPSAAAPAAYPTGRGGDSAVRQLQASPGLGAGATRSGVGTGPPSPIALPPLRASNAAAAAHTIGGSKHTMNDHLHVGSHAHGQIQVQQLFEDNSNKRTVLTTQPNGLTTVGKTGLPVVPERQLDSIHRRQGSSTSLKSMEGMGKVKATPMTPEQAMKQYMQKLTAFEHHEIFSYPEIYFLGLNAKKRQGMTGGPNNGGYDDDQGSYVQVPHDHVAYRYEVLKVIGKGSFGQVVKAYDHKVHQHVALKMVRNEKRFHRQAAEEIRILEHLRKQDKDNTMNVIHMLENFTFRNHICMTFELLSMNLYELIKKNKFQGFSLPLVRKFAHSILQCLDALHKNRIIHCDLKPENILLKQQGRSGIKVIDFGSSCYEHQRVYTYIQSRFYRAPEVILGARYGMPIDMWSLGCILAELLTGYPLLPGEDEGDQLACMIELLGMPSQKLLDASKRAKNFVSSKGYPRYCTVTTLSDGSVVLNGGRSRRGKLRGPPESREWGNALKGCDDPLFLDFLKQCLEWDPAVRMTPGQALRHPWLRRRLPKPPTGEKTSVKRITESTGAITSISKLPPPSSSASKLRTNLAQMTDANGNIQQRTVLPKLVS
Activin receptor type-2A (Homo sapiens), sequence (P27037 whole entry): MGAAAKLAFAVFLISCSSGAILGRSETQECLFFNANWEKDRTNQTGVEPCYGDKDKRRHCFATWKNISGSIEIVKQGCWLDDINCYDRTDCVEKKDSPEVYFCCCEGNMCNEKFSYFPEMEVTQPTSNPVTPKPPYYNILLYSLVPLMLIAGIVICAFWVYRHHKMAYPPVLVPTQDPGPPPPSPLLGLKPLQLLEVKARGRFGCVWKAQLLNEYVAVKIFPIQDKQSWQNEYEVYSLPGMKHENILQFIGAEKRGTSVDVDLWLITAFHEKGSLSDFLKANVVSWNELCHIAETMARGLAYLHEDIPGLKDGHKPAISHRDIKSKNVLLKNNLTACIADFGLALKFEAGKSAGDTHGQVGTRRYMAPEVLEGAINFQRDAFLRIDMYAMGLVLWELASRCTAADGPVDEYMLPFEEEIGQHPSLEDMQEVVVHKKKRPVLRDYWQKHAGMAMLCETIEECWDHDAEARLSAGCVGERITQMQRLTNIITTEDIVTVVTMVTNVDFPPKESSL

As to `CN(C)C(=O)c1cc2cnc(Nc3ccc(NC(=O)CCCCCCCN=C=S)cc3)nc2n1C1CCCC1`, the inhibition in test [1] was 35%; in test [2], -3%; in [3], 1%; in test [4] it was 8%; in [6] it was 0%; with A549 [7], “Dose-dependent effect”. Also, the inhibition in test [8] was 11%; in test [9], -1%; in test [10] it was 60%; in test [13] it was 24%; in test [14] it was 11%; in test [15] it was 26%. Moreover, the inhibition in [16] turned out to be 6%; in test [18], 13%; in the test listed under Homo sapiens, 1%; in test [19] it was 13%; in [20], 11%; in test [21], 11%. For the same molecule, the inhibition entry in test [5] was “Active”. Moreover, the inhibition at 10 µM in the test with A549 [11] is 99.2%. Also, the Activity in the test on NCI-H1299 [12] is 1.11%. Besides, the IC50 with HepG2 was determined as 3.86 µM. In the test with NCI-H1299 [17], the result was Active.

The term inhibition denotes the drop in the measured response relative to a control, in per cent. For orientation: IC50 means the concentration needed to halve the response being measured.
